Laboratory results published in ChEMBL document CHEMBL4627265, “Optimization of 8-oxoadenines with toll-like-receptor 7 and 8 activity” (Bioorg Med Chem Lett, 2020).
Active and inactive are the calls of the source. The rule behind the calls is not given here.

How the values were obtained:
Type in all cases: cell-based
[1] = target: T1, Toll-like receptor 8 (Homo sapiens) (UniProt Q9NR97); experiment: Agonist activity at TLR8 in human PBMC assessed as induction of myeloid dendritic cell maturation by measuring CD86 level at 0.1 uM after 6 hrs by flow cytometry
T1 sequence (whole entry): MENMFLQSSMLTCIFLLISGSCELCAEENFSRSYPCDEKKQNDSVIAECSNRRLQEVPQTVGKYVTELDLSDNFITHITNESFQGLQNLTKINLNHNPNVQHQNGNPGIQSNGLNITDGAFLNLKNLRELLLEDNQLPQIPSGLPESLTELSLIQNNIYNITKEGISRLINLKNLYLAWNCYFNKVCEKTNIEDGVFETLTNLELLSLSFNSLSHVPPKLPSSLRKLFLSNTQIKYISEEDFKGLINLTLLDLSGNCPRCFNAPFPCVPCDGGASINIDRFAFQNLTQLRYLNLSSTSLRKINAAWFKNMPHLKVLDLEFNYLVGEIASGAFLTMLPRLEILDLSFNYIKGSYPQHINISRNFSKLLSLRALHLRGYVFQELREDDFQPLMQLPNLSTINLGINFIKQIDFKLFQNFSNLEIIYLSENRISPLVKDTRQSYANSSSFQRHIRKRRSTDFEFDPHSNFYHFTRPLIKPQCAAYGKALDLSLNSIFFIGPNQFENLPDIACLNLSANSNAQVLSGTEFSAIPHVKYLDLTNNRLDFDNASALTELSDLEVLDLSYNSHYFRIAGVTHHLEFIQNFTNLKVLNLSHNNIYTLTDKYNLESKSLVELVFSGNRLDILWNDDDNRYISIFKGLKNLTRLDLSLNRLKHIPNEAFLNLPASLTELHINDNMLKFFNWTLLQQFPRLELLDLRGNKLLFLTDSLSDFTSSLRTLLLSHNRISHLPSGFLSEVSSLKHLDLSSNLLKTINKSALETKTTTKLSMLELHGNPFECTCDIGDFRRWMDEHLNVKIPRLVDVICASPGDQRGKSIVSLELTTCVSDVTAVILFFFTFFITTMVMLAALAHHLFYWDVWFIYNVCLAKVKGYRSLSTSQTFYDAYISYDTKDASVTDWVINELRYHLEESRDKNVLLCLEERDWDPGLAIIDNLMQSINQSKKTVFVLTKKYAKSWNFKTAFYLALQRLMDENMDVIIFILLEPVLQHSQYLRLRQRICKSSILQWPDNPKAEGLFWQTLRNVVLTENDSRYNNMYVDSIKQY
Procedure, shortened: (§1)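 hPBMCs stimulated 6 h at a single 0.1 μM dose; HLA-DR, MHC-I, CD80 and CD86 on mDCs and pDCs measured by flow cytometry, expressed as fold change versus unstimulated cells. Mean ± SD of three independent experiments in three different donors.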

[2] = target: T1, Toll-like receptor 8 (Homo sapiens); experiment: Agonist activity at TLR8 in human PBMC assessed as TNFalpha level
Procedure, shortened: (§2)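 TNFα secretion by hPBMCs across a μM dose range; MEC = lowest dose tested inducing cytokine, PC = dose giving highest level, PL = peak level at 10 μM. Data representative of one of three independent donors.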

Toll-like receptor 7 = target: T2, Toll-like receptor 7 (Homo sapiens, UniProt Q9NYK1); experiment: Agonist activity at human TLR7 expressed in HEK293 cells assessed as induction of NFKappaB activity after 24 hrs by SEAP reporter gene assay
T2 sequence (Q9NYK1 whole entry): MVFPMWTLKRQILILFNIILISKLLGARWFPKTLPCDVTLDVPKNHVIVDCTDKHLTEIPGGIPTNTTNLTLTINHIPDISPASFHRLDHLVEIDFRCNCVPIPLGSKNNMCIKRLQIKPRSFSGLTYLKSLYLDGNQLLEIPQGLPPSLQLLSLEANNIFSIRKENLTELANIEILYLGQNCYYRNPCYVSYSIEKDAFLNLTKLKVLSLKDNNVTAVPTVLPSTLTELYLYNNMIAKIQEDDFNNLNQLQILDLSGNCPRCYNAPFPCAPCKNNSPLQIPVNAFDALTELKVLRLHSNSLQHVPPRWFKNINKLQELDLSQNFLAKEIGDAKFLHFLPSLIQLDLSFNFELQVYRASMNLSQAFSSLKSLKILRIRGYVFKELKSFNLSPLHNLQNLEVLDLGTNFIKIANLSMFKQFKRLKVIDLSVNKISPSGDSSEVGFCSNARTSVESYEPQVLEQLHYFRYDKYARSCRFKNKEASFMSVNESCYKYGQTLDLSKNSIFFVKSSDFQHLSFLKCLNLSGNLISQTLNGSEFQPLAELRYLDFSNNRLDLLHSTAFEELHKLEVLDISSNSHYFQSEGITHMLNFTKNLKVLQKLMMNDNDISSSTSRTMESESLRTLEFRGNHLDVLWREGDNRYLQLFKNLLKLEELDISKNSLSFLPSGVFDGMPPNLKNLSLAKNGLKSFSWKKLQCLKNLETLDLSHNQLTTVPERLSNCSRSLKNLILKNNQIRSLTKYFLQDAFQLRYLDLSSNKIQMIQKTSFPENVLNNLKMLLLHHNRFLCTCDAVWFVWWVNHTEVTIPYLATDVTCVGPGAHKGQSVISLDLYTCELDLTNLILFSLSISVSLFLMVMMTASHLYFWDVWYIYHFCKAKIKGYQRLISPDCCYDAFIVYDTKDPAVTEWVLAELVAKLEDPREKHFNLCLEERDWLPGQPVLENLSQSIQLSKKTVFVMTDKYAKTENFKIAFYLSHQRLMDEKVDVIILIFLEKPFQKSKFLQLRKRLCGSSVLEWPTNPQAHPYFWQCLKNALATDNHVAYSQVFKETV
Procedure, shortened: (§3)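 HEK293 cells stably transfected with hTLR7 or hTLR8 plus an NFκB-driven SEAP reporter, treated 24 h with compound over a μM range; SEAP secretion read out. EC50 as mean ± SD of three (TLR7) or four (TLR8) independent experiments.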

Toll-like receptor 8 = target: T3, Toll-like receptor 8 (Homo sapiens, UniProt Q9NR97); experiment: Agonist activity at human TLR8 expressed in HEK293 cells assessed as induction of NFKappaB activity after 24 hrs by SEAP reporter gene assay; procedure, shortened: as §3
T3 sequence (Q9NR97 whole entry): T1 sequence (whole entry)

[3] = target: T1, Toll-like receptor 8 (Homo sapiens); experiment: Agonist activity at TLR8 in human PBMC assessed as induction of myeloid dendritic cell maturation by measuring increase in CD80 level at 0.1 uM after 6 hrs by flow cytometry relative to control; procedure, shortened: as §1
[4] = target: T1, Toll-like receptor 8 (Homo sapiens); experiment: Agonist activity at TLR8 in human PBMC assessed as TNFalpha level at 10 uM; procedure, shortened: as §2
[5] = target: T4, Toll-like receptor 7 (Homo sapiens) (UniProt Q9NYK1); experiment: Agonist activity at TLR7 in human PBMC assessed as IFNalpha stimulation at 10 uM
T4 sequence (whole entry): T2 sequence (Q9NYK1 whole entry)
Procedure, shortened: (§4)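 IFNα secretion by hPBMCs across a μM dose range; MEC = lowest dose tested inducing cytokine, PC = dose giving highest level, PL = peak level at 10 μM. Data representative of one of three independent donors.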

[6] = target: TLR7 and TLR8 (Homo sapiens) (UniProt Q9NYK1+Q9NR97); experiment: Agonist activity at TLR7/TLR8 in human PBMC assessed as IFN alpha level; procedure, shortened: as §4
[7] = target: T1, Toll-like receptor 8 (Homo sapiens); experiment: Agonist activity at TLR8 in human PBMC assessed as induction of myeloid dendritic cell maturation by measuring HLA-DR level at 0.1 uM after 6 hrs by flow cytometry; procedure, shortened: as §1

Activity [1]: inactive
MEC [2]: 2 µM
EC50 (Toll-like receptor 7): 4.06 µM
EC50 (Toll-like receptor 8): 2.14 µM
fold change (FC) [3]: 1.5
Activity [4]: 10300 pg/mL
Activity [5]: 4750 pg/mL
ECmax [6]: 0.08 µM
MEC [6]: 0.016 µM
Activity [7]: inactive
Structure (SMILES): CCC[C@H](C)Oc1nc(N)c2[nH]c(=O)n(CC3CCN(CCO)CC3)c2n1
